Legend:
Type in all cases: functional
LoVo [1] = assay: Growth inhibition of human Doxorubicin-resistant LoVo cells after 72 hrs by SRB assay
Outline: (§1)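 Cells kept in RPMI 1640 with 10% FBS, 2 mM L-glutamine, penicillin and streptomycin at 37 °C, 5% CO2. They were seeded at 5000 per well and allowed to attach in drug-free medium (24 h; also stated as 18 h). Compound dilutions in DMSO/EtOH were added for 72 h. Cells were fixed with cold TCA, stained with SRB, solubilised in Tris and read at 490 nm.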

K562 = assay: Growth inhibition of human K562 cells after 72 hrs by SRB assay; conditions: K562, 72 h; outline: as §1
DU-145 = assay: Growth inhibition of human DU145 cells after 72 hrs by SRB assay; conditions: DU-145, 72 h; outline: as §1
SK-MEL-28 = assay: Growth inhibition of human SK-MEL-28 cells after 72 hrs by SRB assay; conditions: SK-MEL-28, 72 h; outline: as §1
SK-BR-3 = assay: Growth inhibition of human SKBR3 cells after 72 hrs by SRB assay; conditions: SK-BR-3, 72 h; outline: as §1
SK-OV-3 = assay: Growth inhibition of human SKOV3 cells after 72 hrs by SRB assay; conditions: SK-OV-3, 72 h; outline: as §1
LNCaP = assay: Growth inhibition of human LNCAP cells after 72 hrs by SRB assay; outline: as §1
A549 = assay: Growth inhibition of human A549 after 72 hrs by SRB assay; conditions: A549, 72 h; outline: as §1
PANC-1 = assay: Growth inhibition of human PANC1 cells after 72 hrs by SRB assay; conditions: PANC-1, 72 h; outline: as §1
HT-29 = assay: Growth inhibition of human HT-29 cells after 72 hrs by SRB assay; conditions: HT-29, 72 h; outline: as §1
[2] = Growth inhibition of human IGROV cells after 72 hrs by SRB assay; outline: as §1
LoVo [3] = assay: Growth inhibition of human LoVo after 72 hrs by SRB assay; outline: as §1
[4] = Growth inhibition of human IGROV-ET cells after 72 hrs by SRB assay; outline: as §1
[5] = read-out: LC50 (the source's name)

C[C@]1(CCCCCCCCCCc2ccccc2)C[C@](C)(CC(=O)O)OO1 [ANDAVADOIC ACID] showed a GI50 (LoVo [1]) of 0.539 µM, a TGI (LoVo [1]) of 0.951 µM and a CC50 (LoVo [1]; [5]) of 1.68 µM. The GI50 (K562) was 0.497 µM, the TGI (K562) was 1.01 µM and the CC50 (K562; [5]) was 2.07 µM. For the same compound, the GI50 (DU-145) was 0.627 µM, the TGI (DU-145) was 0.991 µM and the CC50 (DU-145; [5]) was 1.56 µM. The GI50 (SK-MEL-28) was 0.698 µM, the TGI (SK-MEL-28) was 1.14 µM and the CC50 (SK-MEL-28; [5]) was 1.86 µM. The GI50 (SK-BR-3) was 0.914 µM, the TGI (SK-BR-3) was 1.69 µM and the CC50 (SK-BR-3; [5]) was 2.66 µM. The GI50 (SK-OV-3) was 0.698 µM, the TGI (SK-OV-3) was 1.12 µM and the CC50 (SK-OV-3; [5]) was 1.81 µM. The GI50 (LNCaP) was 0.478 µM, the TGI (LNCaP) was 0.863 µM and the CC50 (LNCaP; [5]) was 1.56 µM. The GI50 (A549) was 0.714 µM, the TGI (A549) was 1.29 µM and the CC50 (A549; [5]) was 2.33 µM. It also gave a GI50 (PANC-1) of 0.526 µM, a TGI (PANC-1) of 0.961 µM and a CC50 (PANC-1; [5]) of 1.75 µM. For the same compound, the GI50 (HT-29) was 0.643 µM, the TGI (HT-29) was 1.13 µM and the CC50 (HT-29; [5]) was 1.98 µM. It also gave a GI50 [2] of 0.102 µM, a TGI [2] of 0.261 µM and a CC50 [2, 5] of 1.83 µM. It also gave a GI50 (LoVo [3]) of 0.635 µM, a TGI (LoVo [3]) of 1.21 µM and a CC50 (LoVo [3]; [5]) of 2.31 µM. The GI50 [4] was 0.133 µM, the TGI [4] was 0.39 µM and the CC50 [4, 5] was 1.34 µM.

Reference: ChEMBL document CHEMBL1150046, “Three new cyclic peroxides from the marine sponge Plakortis aff simplex” (2003)
